Results reported in PubChem BioAssay.
Inconclusive results are not listed. Calls of active or inactive are those of the source.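 Rule for the calls, unless noted: active = cell viability at or below a set limit in both duplicate runs, the limit being the all-compound median minus 4 SD (cut at about 23% in these data, passing the limit was not always enough); inconclusive = no clear call, values can overlap the other calls; inactive = the rest.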

Tests used:
[1] = OD615 S. cerevisiae growth inhibition, permissive medium, pilot counter-assay, permissive growth control for S. cerevisiae lifespan shortening project (AID 705;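 active = growth inhibition above 25% in both replicates, a cutoff set 3 SD above the mean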); settings: OD615, 24 h, at 10 µM, active compounds read high
Summary of the method: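 Timing: 24 h exposure, 30 °C / Material: Saccharomyces cerevisiae strain carrying genetically modified DeaD replicative-lifespan system / Signal: OD at 615 nm / Compound: 10 µM single dose, 0.25% DMSO / Medium: SC raffinose/galactose permissive medium / Evaluation: reduction in yeast growth (OD615)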

[2] = Restrictive medium S. cerevisiae growth inhibition, OD615, pilot screen of yeast lifespan reduction project, restrictive growth control (AID 706;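 active = growth inhibition above a set limit, 3 SD over mean compound inhibition, in both replicates, cut at about 43% in these data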;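 note: modified DeaD lifespan yeast strain shifted to restrictive glucose medium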); settings: OD615, 48 h, at 10 µM, active compounds read high
Summary of the method: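 System: Engineered S. cerevisiae DeaD strain | Detection: OD615 | Buffer or medium: CSMM-D glucose medium | Doses: 10 µM compound, 0.25% DMSO | Timing: 4 h pre-growth plus 48 h compound exposure, 30 °C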

[3] = viability gain of MRP-1-high H69AR cells under doxorubicin, pilot screen, MRP-1 activator project, CellTiter-Glo, duplicate (AID 807;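 active = viability increase at or above a cutoff of the median across tested compounds plus 3 SD, cut at about 8.5% in these data, passing the limit was not always enough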;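 note: compound pretreatment 18-22 h then 72 h combined with doxorubicin; 0% = doxorubicin alone and 100% = vehicle without doxorubicin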); settings: H69AR viability with doxorubicin, CellTiter-Glo luminescence; at 10 µM; active compounds read high
[4] = growth suppression of beta-catenin knockout HCT116, pilot screen, human colon tumor cells (AID 823); settings: CellTiter-Glo, 60 h, at 10 µM, active compounds read low;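 note: 0% = wells killed by 20 µM Hyamine and 100% = untreated DMSO cell wells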
[5] = growth suppression of PTEN-deleted HCT116, pilot screen, cell-based, HCT116 clonal line, CellTiter-Glo (AID 824;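 active = viability at or below 27.92% in each of two runs, the all-compound median minus 4 SD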;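 note: 0% = 20 µM Hyamine control and 100% = vehicle cell control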); settings: 60 h, at 10 µM, active compounds read low
[6] = inhibitors of the yeast RAM network, pilot screen, dse1pr::URA3 reporter, 5-FOA selection (AID 869;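 active = inhibition over a set limit, the all-compound mean plus 3 SD, in both replicate runs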;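 note: 0% = DMSO wells with no growth and 100% = 10 µM 1-NA-PP1 with full growth; RAM network block rescues cells from 5-FOA so hits raise OD615 growth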); settings: S. cerevisiae dse1pr::URA3 5-FOA growth, OD615, 2 d; at 10 µM; active compounds read high; strain carries analog-sensitive mutant Cbk1 kinase
[7] = RAM signaling pathway blockade in yeast – S. cerevisiae, Pdr1DBD-CYC8 efflux-inhibited sensitized strain, primary screen (AID 1298;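 active = RAM network inhibition above 8.4% in each of two replicates, 3 SD over the compound average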;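 note: 0% = DMSO untreated cells without growth and 100% = 10 µM 1-NA-PP1 full growth; higher means more yeast growth rescued from 5-FOA killing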); settings: S. cerevisiae cbk1-as DSE1-URA3 strain, 5-FOA growth OD615, 2 d; at 50 µM; active compounds read high

CC(=O)C1=C(O)C(=O)N(CC(=O)O)C1c1ccccc1Cl (centres undefined)
inactive: growth inhibition [1] 0.915% | growth inhibition [2] 9.59% | viability increase [3] -0.3% | viability [4] 104% | viability [5] 104% | inhibition [6] 2.28% | RAM network inhibition [7] 2.43%

COc1cc(OC)c(C2CC(=O)N3CN(C)CSC3=C2C#N)cc1OC (centres undefined)
inactive: growth inhibition [1] 19.5% | viability increase [3] -2.96% | viability [4] 99.3% | viability [5] 97.2% | inhibition [6] 1.06% | RAM network inhibition [7] 9.58%
active: growth inhibition [2] 60%

COC(=O)C1=C(C)NC(=O)NC1C1CC=CCC1 (centres undefined)
inactive: growth inhibition [1] -13.7% | growth inhibition [2] -8.8% | viability increase [3] 0.06% | viability [4] 96.2% | viability [5] 95.5% | inhibition [6] 3.1% | RAM network inhibition [7] 6.9%

Clc1ccc(Cc2nnc(-c3ccccc3Br)o2)cc1
inactive: growth inhibition [1] 1.55% | growth inhibition [2] -0.37% | viability increase [3] 4.88% | viability [4] 101% | viability [5] 91.3% | inhibition [6] -0.5% | RAM network inhibition [7] 3.39%

CCCCCSc1nc2c(c(=O)[nH]c(=O)n2C)n1C
inactive: growth inhibition [1] -12.6% | growth inhibition [2] -5.52% | viability increase [3] -2.27% | viability [4] 90.3% | viability [5] 79.6% | inhibition [6] 2.1% | RAM network inhibition [7] 0.68%

O=c1[nH]cnc2c1sc(=S)n2-c1ccccc1
inactive: growth inhibition [1] 10.2% | growth inhibition [2] 29.8% | viability increase [3] -0.17% | viability [4] 101% | viability [5] 97.1% | inhibition [6] 1.87% | RAM network inhibition [7] 8.71%

O=C(NCc1ccc(Cl)c(Cl)c1)c1ccco1
inactive: growth inhibition [1] -5.02% | growth inhibition [2] -2.23% | viability increase [3] -3.58% | viability [4] 90.8% | viability [5] 84.9% | inhibition [6] 1.23% | RAM network inhibition [7] 3.74%

Cc1cc(=O)[nH]c(SCc2cc(=O)n3nc(C)sc3n2)n1
inactive: growth inhibition [1] 4.53% | growth inhibition [2] -7.55% | viability increase [3] -1% | viability [4] 104% | viability [5] 96.5% | inhibition [6] 1.32% | RAM network inhibition [7] 5.96%

COc1ccc(C(=O)O)cc1Nc1cc(C)nc2ncnn12
inactive: growth inhibition [1] 1.95% | growth inhibition [2] -2.37% | viability increase [3] -1.14% | viability [4] 103% | viability [5] 93% | inhibition [6] 0.015% | RAM network inhibition [7] 0.94%

CN1CCN(CCCNC(=O)c2cc3c(-c4ccc(Cl)cc4)nn(C)c3s2)CC1
inactive: growth inhibition [1] -8.24% | growth inhibition [2] -2.25% | viability increase [3] -8.21% | inhibition [6] 0.445% | RAM network inhibition [7] 0.92%
active: viability [4] 2.18% | viability [5] 2%

COc1ccc(NC(=O)Nc2cccc(OC)c2)cc1
inactive: growth inhibition [1] -3.64% | growth inhibition [2] -19.4% | viability increase [3] -0.65% | viability [4] 95.3% | viability [5] 93.4% | inhibition [6] 1.02% | RAM network inhibition [7] 1.14%

Cc1ccc2oc(=O)c3cc(C(=O)NCCN4CCN(C)CC4)sc3c2c1
inactive: growth inhibition [1] -0.32% | growth inhibition [2] -8.46% | viability increase [3] -1.81% | viability [4] 85.5% | viability [5] 83.5% | inhibition [6] 0.16% | RAM network inhibition [7] 0.45%

Cc1nc2ccc(S(=O)(=O)NC(C(=O)NCc3ccco3)C(C)C)cc2s1 (centres undefined)
inactive: growth inhibition [1] -6.93% | growth inhibition [2] -0.665% | viability increase [3] -2.43% | viability [4] 101% | viability [5] 101% | inhibition [6] 0.895% | RAM network inhibition [7] -0.06%

O=C(CCSc1ccccc1)Nc1nnc(-c2ccccc2)o1
inactive: growth inhibition [1] -0.38% | growth inhibition [2] 3.81% | viability increase [3] -3.73% | viability [4] 98.9% | viability [5] 103% | inhibition [6] 0.27% | RAM network inhibition [7] 2.5%

O=C1c2ccccc2C(Nc2ccc3c(c2)OCCO3)N1c1ccc(Cl)cn1 (centres undefined)
inactive: growth inhibition [1] -12.2% | growth inhibition [2] 3.92% | viability increase [3] 1.76% | viability [4] 81.7% | viability [5] 75.2% | inhibition [6] 1.83% | RAM network inhibition [7] 9.61%

COC(=O)c1ccc(NC(=O)CSc2nnc(COc3ccc4c(c3)CCCC4)o2)cc1
inactive: growth inhibition [1] -2.11% | growth inhibition [2] -2.11% | viability increase [3] -3.92% | viability [4] 97.8% | viability [5] 96.7% | inhibition [6] 3.43% | RAM network inhibition [7] 4.19%

Cc1ccc2nc(NC(=O)C3CCN(S(=O)(=O)c4ccc5c(c4)oc(=O)n5C)CC3)sc2c1
inactive: growth inhibition [1] -5.8% | growth inhibition [2] -24.5% | viability increase [3] 1.75% | viability [4] 82.2% | viability [5] 88.9% | inhibition [6] 1.54% | RAM network inhibition [7] 9.3%

Cc1cccc(OCc2nnc(SCC(=O)NCCc3ccccc3)o2)c1
inactive: growth inhibition [1] -3.83% | growth inhibition [2] -15.6% | viability increase [3] -1.67% | viability [4] 98% | viability [5] 95.2% | inhibition [6] 3.1% | RAM network inhibition [7] 1.99%

COc1ccc(N2C(=O)C3CCCN3C2c2ccccc2)cc1 (centres undefined)
inactive: growth inhibition [1] 4.01% | growth inhibition [2] -9.51% | viability increase [3] -0.65% | viability [4] 102% | viability [5] 101% | inhibition [6] 1.87% | RAM network inhibition [7] -0.32%

COc1ccc(-c2cc(C(F)(F)F)nc(N3CCN(C)CC3)n2)cc1
inactive: growth inhibition [1] 1.48% | growth inhibition [2] -4.37% | viability increase [3] -5.32% | viability [4] 33.7% | viability [5] 42.9% | inhibition [6] 1.43% | RAM network inhibition [7] 4.04%

Brc1ccc(CSc2nnc(-c3ccccn3)n2Cc2ccco2)cc1
inactive: growth inhibition [1] 2.3% | growth inhibition [2] 28.9% | viability increase [3] -3.69% | inhibition [6] 2.53% | RAM network inhibition [7] 7.63%
active: viability [4] 15.2% | viability [5] 15.7%

Cc1noc(C(=O)Nc2sc3c(c2C#N)CCC3)c1Cl
inactive: growth inhibition [1] -6.86% | growth inhibition [2] 2.54% | viability increase [3] -1.69% | viability [4] 65.8% | viability [5] 55.6% | inhibition [6] 1.84% | RAM network inhibition [7] 2.59%

Cn1c(=O)c2c(SC3CCCC3)nc(C3CC3)nc2n(C)c1=O
inactive: growth inhibition [1] 3.3% | growth inhibition [2] -9.07% | viability increase [3] 1.43% | viability [4] 91% | viability [5] 86.3% | inhibition [6] 2.54% | RAM network inhibition [7] 2.78%

Cc1cc(NC(=O)CSc2nnc(Cc3cccn3C)n2CCc2ccccc2)no1
inactive: growth inhibition [1] 6.44% | growth inhibition [2] 14.2% | viability increase [3] -2.85% | viability [4] 93.2% | viability [5] 89.4% | inhibition [6] 0.955% | RAM network inhibition [7] 7.83%

COc1ccc(OC)c(S(=O)(=O)n2nc(-c3ccccc3)cc2N)c1
inactive: growth inhibition [1] -6.75% | growth inhibition [2] -2.54% | viability increase [3] -2.02% | viability [4] 104% | viability [5] 103% | inhibition [6] 0.795% | RAM network inhibition [7] 1.93%

CCN1CCN(c2ncnc3c2cnn3-c2ccccc2)CC1
inactive: growth inhibition [1] -13.8% | growth inhibition [2] -7.68% | viability increase [3] 1.69% | viability [4] 102% | viability [5] 89.8% | inhibition [6] 1.7% | RAM network inhibition [7] 2.03%

CCC(C)Nc1nc2c(c(=O)n(C)c(=O)n2C)n1Cc1ccc(Cl)cc1 (centres undefined)
inactive: growth inhibition [1] -0.995% | growth inhibition [2] -4.79% | viability increase [3] -4.21% | viability [4] 79% | viability [5] 70.6% | inhibition [6] -0.035% | RAM network inhibition [7] 4.57%

COCCn1c(SCC(=O)NCC2CCCO2)nc2c(c1=O)SC(C)C2 (centres undefined)
inactive: growth inhibition [1] -7.14% | growth inhibition [2] -0.265% | viability increase [3] -0.65% | viability [4] 110% | viability [5] 109% | inhibition [6] 1.19% | RAM network inhibition [7] 3.08%

CCc1ccccc1N1CC23C=CC(O2)C(C(=O)OCC(C)C)C3C1=O (centres undefined)
inactive: growth inhibition [1] -14.3% | growth inhibition [2] -12.6% | viability increase [3] -0.48% | viability [4] 93.7% | viability [5] 89.6% | inhibition [6] 0.385% | RAM network inhibition [7] 0.42%

CCc1ncc(C(=O)c2ccc(OC)cc2)n1C
inactive: growth inhibition [1] 1.37% | growth inhibition [2] -0.315% | viability increase [3] 3.42% | viability [4] 105% | viability [5] 104% | inhibition [6] 0.225% | RAM network inhibition [7] 5.28%

COc1ccc(Cl)cc1NC(=O)Cn1c(=O)n2nc(C)nc2c2ccccc21
inactive: growth inhibition [1] -7.69% | growth inhibition [2] 3.31% | viability increase [3] -7.15% | viability [4] 90.9% | viability [5] 87.8% | inhibition [6] 0.175% | RAM network inhibition [7] 6.46%

COc1cc2c(C(=O)NCc3ccccn3)cn(CC(C)C)c(=O)c2cc1OC
inactive: growth inhibition [1] -6.14% | growth inhibition [2] -28.3% | viability increase [3] -3.77% | viability [4] 104% | viability [5] 92.4% | inhibition [6] 1.55% | RAM network inhibition [7] 1.16%

O=C(NC1=NCCS1)c1csc2ccccc12
inactive: growth inhibition [1] -9.29% | growth inhibition [2] 27.3% | viability increase [3] -3.86% | viability [4] 74% | viability [5] 79% | inhibition [6] 1.16% | RAM network inhibition [7] 1.26%

COc1ccc(C2C(C(=O)Nc3cccc(C)n3)c3ccccc3C(=O)N2C)cc1 (centres undefined)
inactive: growth inhibition [1] -11.3% | growth inhibition [2] -6.23% | viability increase [3] -0.69% | viability [4] 101% | viability [5] 93.9% | inhibition [6] 1.39% | RAM network inhibition [7] 2.93%

CCN1CCN(Cc2nc3c(c(=O)n(C)c(=O)n3C)n2Cc2ccc(Cl)cc2Cl)CC1
inactive: growth inhibition [1] -9.72% | growth inhibition [2] -16.2% | viability increase [3] -3.62% | viability [4] 99.1% | viability [5] 98.8% | inhibition [6] 0.615% | RAM network inhibition [7] 1.52%

Cc1csc2nc(CNC(=O)CCC(=O)O)cn12
inactive: growth inhibition [1] -8.41% | growth inhibition [2] -2.59% | viability increase [3] -0.98% | viability [4] 101% | viability [5] 99.5% | inhibition [6] 1.4% | RAM network inhibition [7] 2.71%

CCN1CCN(Cc2nc3c(c(=O)n(C)c(=O)n3C)n2Cc2ccccc2Cl)CC1
inactive: growth inhibition [1] -8.38% | growth inhibition [2] -13.4% | viability increase [3] -3.38% | viability [4] 91.7% | viability [5] 91.6% | inhibition [6] 1.17% | RAM network inhibition [7] 0.71%
